Results reported in ChEMBL document CHEMBL4765283, “Design, synthesis, in vitro and in silico studies of novel 4-oxoquinoline ribonucleoside derivatives as HIV-1 reverse transcriptase inhibitors” (Eur J Med Chem, 2020).

Tests used:
[1] = Inhibition of recombinant HIV1 HXB2 reverse transcriptase RDDP activity assessed as reduction in biotin/digoxin-dU incorporation into polirA-oligodU template primer measured after 30 mins by ELISA; set-up: species or system HIV-1 M:B_HXB2R
Method in brief: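 Purified recombinant HIV-1 RT (HXB2 clone), 3 U, incubated with compounds over a concentration range and poly(rA)-oligo(dU). Biotin- and digoxin-labelled dU (equimolar) incorporated at 37 °C for 30 min, stopped with 0.5 M EDTA. Product captured on streptavidin-coated plates and detected with peroxidase-tagged anti-digoxin antibody. Absorbance read at 570 nm against 690 nm reference. IC50 from linear regression of dose-response curves.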

[2] = Cytotoxicity against human PBMC assessed as reduction in cell viability after 72 hrs by XTT assay; type: tissue-based
Method in brief: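 Primary human PBMCs, 2×10^4 cells/well, exposed to compounds at several concentrations for 72 h. XTT (5 mg/mL) with 0.01 % PMS in DMEM then added for 4 h at 37 °C. Absorbance read at 492 and 620 nm. CC50 obtained by linear regression of dose-response curves.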

[3] = Protection index, ratio of azidothymidine CC50 to test compound CC50 for human PBMC; type: ADME, tissue-based; settings: read-out: PI
[4] = system: HIV1 HXB2 reverse transcriptase RDDP activity; test: Selectivity index, ratio of CC50 for human PBMC to IC50 for inhibition of recombinant HIV1 HXB2 reverse transcriptase RDDP activity; type: toxicity; settings: read-out: Ratio CC50/IC50

With `O=C(NCc1ccc(Cl)cc1)c1cn([C@@H]2O[C@H](CO)[C@@H](O)[C@H]2O)c2ccc(Cl)cc2c1=O` the IC50 [1] was 18.4 µM, the CC50 at 72 h [2] was > 1 mM and the selectivity ratio [3] was > 10.
With `O=C(NCc1ccc(Cl)cc1)c1cn([C@@H]2O[C@H](CO)[C@@H](O)[C@H]2O)c2ccc(F)cc2c1=O` the IC50 [1] was 3.9 µM, the CC50 at 72 h [2] was > 1 mM and the selectivity ratio [3] was > 10.
In the case of `O=C(OC[C@H]1O[C@@H](n2cc(C(=O)Nc3ccc(F)cc3)c(=O)c3cc(Cl)ccc32)[C@H](OC(=O)c2ccccc2)[C@@H]1OC(=O)c1ccccc1)c1ccccc1`, the IC50 [1] is reported as 7.3 µM, the CC50 at 72 h [2] is reported as > 1 mM and the selectivity ratio [3] is reported as > 10.
With `O=C(OC[C@H]1O[C@@H](n2cc(C(=O)NC3CCCCC3)c(=O)c3cc(Cl)ccc32)[C@H](OC(=O)c2ccccc2)[C@@H]1OC(=O)c1ccccc1)c1ccccc1` the IC50 [1] was 8.6 µM, the CC50 at 72 h [2] was > 1 mM and the selectivity ratio [3] was > 10.
For `O=C(NCc1ccc(Cl)cc1)c1cn([C@@H]2O[C@H](CO)[C@@H](O)[C@H]2O)c2ccccc2c1=O`, the IC50 [1] was 29.2 µM, the CC50 at 72 h [2] was > 1 mM and the selectivity ratio [3] was > 10.
In the case of `O=C(NC1CCCCC1)c1cn([C@@H]2O[C@H](CO)[C@@H](O)[C@H]2O)c2ccc(Cl)cc2c1=O`, the IC50 [1] is reported as 22.4 µM, the CC50 at 72 h [2] is reported as > 1 mM and the selectivity ratio [3] is reported as > 10.
For `COc1ccc(NC(=O)c2cn([C@@H]3O[C@H](COC(=O)c4ccccc4)[C@@H](OC(=O)c4ccccc4)[C@H]3OC(=O)c3ccccc3)c3ccc(Cl)cc3c2=O)cc1`, the IC50 [1] was 6.8 µM, the CC50 at 72 h [2] was > 1 mM and the selectivity ratio [3] was > 10.
In the case of `O=C(Nc1ccc(F)cc1)c1cn([C@@H]2O[C@H](CO)[C@@H](O)[C@H]2O)c2ccc(Cl)cc2c1=O`, the IC50 [1] is reported as 5.8 µM, the CC50 at 72 h [2] is reported as > 1 mM and the selectivity ratio [3] is reported as > 10.
In the case of `O=C(NCc1ccc(Cl)cc1)c1cn([C@@H]2O[C@H](CO)[C@@H](O)[C@H]2O)c2ccc(C(F)(F)F)cc2c1=O`, the IC50 [1] is reported as 3.9 µM, the CC50 at 72 h [2] is reported as > 1 mM and the selectivity ratio [3] is reported as > 10.
With `O=C(OC[C@H]1O[C@@H](n2cc(C(=O)NCc3ccc(Cl)cc3)c(=O)c3cc(Cl)ccc32)[C@H](OC(=O)c2ccccc2)[C@@H]1OC(=O)c1ccccc1)c1ccccc1` the IC50 [1] was 8.8 µM, the CC50 at 72 h [2] was > 1 mM and the selectivity ratio [3] was > 10.
With `O=C(OC[C@H]1O[C@@H](n2cc(C(=O)NCc3ccc(Cl)cc3)c(=O)c3cc(C(F)(F)F)ccc32)[C@H](OC(=O)c2ccccc2)[C@@H]1OC(=O)c1ccccc1)c1ccccc1` the IC50 [1] was 2.9 µM, the CC50 at 72 h [2] was > 1 mM and the selectivity ratio [3] was > 10.
With `COc1ccc(NC(=O)c2cn([C@@H]3O[C@H](CO)[C@@H](O)[C@H]3O)c3ccc(Cl)cc3c2=O)cc1` the IC50 [1] was 3.4 µM, the CC50 at 72 h [2] was > 1 mM and the selectivity ratio [3] was > 10.
With `O=C(Nc1ccccc1)c1cn([C@@H]2O[C@H](CO)[C@@H](O)[C@H]2O)c2ccc(Cl)cc2c1=O` the IC50 [1] was 2.6 µM, the CC50 at 72 h [2] was > 1 mM and the selectivity ratio [3] was > 10.
With `O=C(OC[C@H]1O[C@@H](n2cc(C(=O)Nc3ccc(Cl)cc3)c(=O)c3cc(Cl)ccc32)[C@H](OC(=O)c2ccccc2)[C@@H]1OC(=O)c1ccccc1)c1ccccc1` the IC50 [1] was 9.9 µM, the CC50 at 72 h [2] was > 1 mM and the selectivity ratio [3] was > 10.
In the case of `Cc1ccc2c(c1)c(=O)c(C(=O)NCc1ccc(Cl)cc1)cn2[C@@H]1O[C@H](COC(=O)c2ccccc2)[C@@H](OC(=O)c2ccccc2)[C@H]1OC(=O)c1ccccc1`, the IC50 [1] is reported as 1.6 µM, the CC50 at 72 h [2] is reported as 1.39 mM and the selectivity ratio [4] is reported as 830. For the same molecule, the selectivity ratio [3] was > 10.
`Cc1cn([C@H]2C[C@H](N=[N+]=[N-])[C@@H](CO)O2)c(=O)[nH]c1=O` [ZIDOVUDINE] showed an IC50 [1] of 0.05 µM and a CC50 at 72 h [2] of 0.126 mM.
`O=C(OC[C@H]1O[C@@H](n2cc(C(=O)NCc3ccc(Cl)cc3)c(=O)c3ccccc32)[C@H](OC(=O)c2ccccc2)[C@@H]1OC(=O)c1ccccc1)c1ccccc1` showed an IC50 [1] of 1.4 µM, a CC50 at 72 h [2] of 1.49 mM and a selectivity ratio [4] of 998. For the same molecule, the selectivity ratio [3] was > 10.
In the case of `O=C(OC[C@H]1O[C@@H](n2cc(C(=O)NCc3ccc(Cl)cc3)c(=O)c3cc(F)ccc32)[C@H](OC(=O)c2ccccc2)[C@@H]1OC(=O)c1ccccc1)c1ccccc1`, the IC50 [1] is reported as 2.8 µM, the CC50 at 72 h [2] is reported as > 1 mM and the selectivity ratio [3] is reported as > 10.
With `Cc1ccc2c(c1)c(=O)c(C(=O)NCc1ccc(Cl)cc1)cn2[C@@H]1O[C@H](CO)[C@@H](O)[C@H]1O` the IC50 [1] was 4.3 µM, the CC50 at 72 h [2] was > 1 mM and the selectivity ratio [3] was > 10.
With `Cc1ccc(NC(=O)c2cn([C@@H]3O[C@H](COC(=O)c4ccccc4)[C@@H](OC(=O)c4ccccc4)[C@H]3OC(=O)c3ccccc3)c3ccc(Cl)cc3c2=O)cc1` the IC50 [1] was 16.6 µM, the CC50 at 72 h [2] was > 1 mM and the selectivity ratio [3] was > 10.
For `O=C(OC[C@H]1O[C@@H](n2cc(C(=O)Nc3ccccc3)c(=O)c3cc(Cl)ccc32)[C@H](OC(=O)c2ccccc2)[C@@H]1OC(=O)c1ccccc1)c1ccccc1`, the IC50 [1] was 19.5 µM, the CC50 at 72 h [2] was > 1 mM and the selectivity ratio [3] was > 10.
For `O=C(Nc1ccc(Cl)cc1)c1cn([C@@H]2O[C@H](CO)[C@@H](O)[C@H]2O)c2ccc(Cl)cc2c1=O`, the IC50 [1] was 8 µM, the CC50 at 72 h [2] was > 1 mM and the selectivity ratio [3] was > 10.
